Data as given in the RNAGym collection of RNA variant scans (doi:10.1126/science.aae0568).
Variants at the floor of the assay were thinned out.

B1: tRNA (parent)
chain: GUUCCGUUGGCGUAAUGGUAACGCGUCUCCCUCCUAAGGAGAAGACUGCGGGUUCGAGUCCCGUACGGAACG

Variants of: B1
Test: yeast fitness relative to wild type (ratio to wild type); higher = fitter; tRNA-Arg(CCU), competitive growth, 37 C, YPD
Outline: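 Gene amplicons from the start population and from each of six end populations were read by 100-nucleotide paired-end sequencing. Those end populations came from pooled Saccharomyces cerevisiae strains carrying tRNA-Arg(CCU) gene variants at the native locus, competed in YPD at 37°C for 24 hours. Fitness relative to wild type was worked out from changes in genotype frequencies. Genotypes needed ≥ 100 starting reads, and estimates < 0.5 were set to 0.5.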

Variant | yeast fitness
A45U G51C G68A | ≤ 0.5
C46U G50C C55A G63A C66U | ≤ 0.5
A45U C49U U64A | 0.571
U47C C49G | 0.909
G48A C61G | 0.559
C46U U54C G56A | 0.642
A45G G48C G56A | 0.968
U47G C62U A65C | ≤ 0.5
U47G C62U A65U | 0.64
C46G U53A A65C | ≤ 0.5
G48C G50A | 0.651
G48C A57G G63A | ≤ 0.5
C46G C55G | 0.722
G48C A65G G67C | ≤ 0.5
U47A U53A | 0.557
U47C G63A | 0.949
G48C C49U A70C | 0.592
U47G A57U C60A | 0.555
U47G G52A C61A G67C | ≤ 0.5
C46A G63A G67A | 0.552
U47G C62U | 0.633
C46A A57C C60A | ≤ 0.5
A45U G48C A57C G67U | ≤ 0.5
A45U A65G G68A | 0.73

Variant | yeast fitness
A45U C55U C62A | ≤ 0.5
G48A A70U | 1.04
G48A A70C | 0.956
C49A C61U C62A G67C | ≤ 0.5
C46U A69U | 1.03
C46U A69C | 0.976
A45U C46U U53C | 0.574
C46A C49A C61A | ≤ 0.5
C46G C49A G67A | 0.606
C46G C49A G67C | ≤ 0.5
C46U C61A | 0.83
C46U C61U | 0.956
G48A C55U G63A | 0.706
G48A G50A | 0.973
G48C G51C A69U | ≤ 0.5
C46A G63C | 0.995
C46U C60A A69U | 0.57
A45G U47C | 1.01
A45G C49A C62A | ≤ 0.5
A45U G50A C55G A70U | ≤ 0.5
A45U U53G G67A | ≤ 0.5
C46G A57C G58A G67A | ≤ 0.5
A45G C55A G56A G67A | ≤ 0.5
G48C G50A G67A | ≤ 0.5

Variant | yeast fitness
A45U G50A | 1.01
G48A U54C C66U | ≤ 0.5
A45G C46G U54G A70C | ≤ 0.5
C46A G56A C61A | 0.603
C46G G52A C66U | 0.631
G48C G67U | 0.811
G48C G67A | 0.873
A45U C62U G63C | ≤ 0.5
A45U G50U G68C A69U | ≤ 0.5
A45U A57G | 0.917
G48A G51A | 1.04
C46A A65C | 0.973
C46A A65U | 0.843
A45U C62U | 1.07
A45U C62G | 0.837
G48A U64G | 1
G48C G56A A70U | 0.918
G48A C66A G68U A70C | ≤ 0.5
U47A C55A G68A | 0.532
C46A U64A A65C | 0.978
G48A G52C A57C C62A | ≤ 0.5
A45G G51A G67A | 0.601
G48C G56A C61A | ≤ 0.5
A45U C46U | 1.09

Variant | yeast fitness
U47C A65C | 1.04
C46G C60A | 0.576
A45G C49U A69U | 1.04
C46G G48C A65U G68A | ≤ 0.5
G48A G56C | 0.618
A45U G68A A70C | 0.641
A45G G67C | 0.872
A45G G67A | 0.961
A45G C55U C61G A69C | ≤ 0.5
C46G C49A U54C G58C | ≤ 0.5
A45G G56A | 1.1
A45U C46A G63A | 1.06
G48A G68C | 0.985
G48A A57U | 0.649
A45G C62A A69C | 0.595
U47A C62A | 0.683
U47A C62U | 0.842
C46U G63C | 0.753
C46A G58A | 0.837
G48C G56A | 0.905
U47A U54C | 0.811
C46A G52A | 0.816
C46G U54A C62U | ≤ 0.5
U47C G58U G63A A65U | ≤ 0.5

Variant | yeast fitness
G48A G58C C61A | 0.601
G48C U59G | 0.722
G48C U59C | 0.929
A45G G48A G56C C60G | ≤ 0.5
G48C A65C C66G | 0.557
G48A G50A U54A | 0.597
C49A A69C | 0.709
C49A A69U | 0.681
G48C C61G A65U | ≤ 0.5
C46U G50A C61U | 0.749
G48A C62U A70U | 0.824
G48A G52C U54C | 0.542
C46U C61G A70C | ≤ 0.5
A45U A57U U59G U64G | ≤ 0.5
C46A U47G C49A G52A G58C U64G A65G | ≤ 0.5
C46G C60A G67U | 0.536
U47C C61G | 0.671
U47A G67A | 0.765
U47A G67C | 0.88
U47C G68C | 0.742
U47C G68U | 1.1
C46A C62U | 1.02
G48A U54A | 0.692
A45G U54C | 0.774

Variant | yeast fitness
A45U U53C G67A A69C | 0.635
G48A G67A | 0.91
G48A G67C | 1.02
A45U G68A | 0.926
A45U G68C | 0.66
A45U G68U | 0.836
A45U G67A | 0.767
C46A U47A | 1.04
G48C G63C | 0.705
U47C A69C | 1.07
A45G A70U | 0.913
A45G A70G | 1.19
A45U C62G A65G | 0.913
A45G C60U | 0.743
A45G C60G | 0.821
C46A G48C U59G | 0.534
C46G G63C G67A A70G | ≤ 0.5
G48A G63A | 0.887
A45U C61G C66U | 0.53
C46G C62G A69G | 0.733
C46U C49G G68A | 0.64
A45U G50A G63A G68C A69U | ≤ 0.5
G48C G52C A57C G58A | ≤ 0.5
C46U C49A C60A A70C | ≤ 0.5

Variant | yeast fitness
U47G U54C | 0.504
A45G G50C U54A G67A | 0.803
U47C C60U C62A | ≤ 0.5
U47C G50C | 0.633
C46U C61U G67A | 0.535
C46A G68A A70C | 1.11
U47C G48C A65C | 0.619
C46U G63A A69C | 0.833
G48A C60U A70U | 0.71
C46A G48A U64G | 0.951
C46U A65U | 0.883
C46U C49G G51C C66G | ≤ 0.5
A45G C61G A65C A70U | ≤ 0.5
U47A C66U | 0.872
A45U G56C | 0.714
G48A G56A A65G | 0.718
C46A C62U A69C | 0.69
C46G G51C | 0.591
C46G G51A | 0.766
C46A U59C | 0.898
C46A U59G | 1.06
C46U C49A A65U | 0.554
U47G G50A C55A G56A | 0.533
